Rows were chosen to be rich in hits. Some 1.2% of all compounds tested hit in one or more screens of this group.
ASAP1 inh: blocks human ASAP1-stimulated Arf1 GTP hydrolysis; Q9ULH1; GDP FP detection; inhibition, % at 16.5 µM; 0.19% of 360,000 active; in the data active means inhibition above about 25%;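 further: 0% = vehicle with enzyme and substrate and 100% = no enzyme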
Fh CTSL1 inh: blocks F. hepatica cathepsin L1 in PFM18AAP counter-screen | recombinant F. hepatica cathepsin L1, Z-Leu-Arg-MCA fluorescence | 0.49% of 300,000 active | inhibition, % at 5.96 µM | AID 1906;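 active means inhibition above the mean of all tested compounds plus 3 SD, set per screening campaign, cut at about 17% in these data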;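 further: 0% = plate median of test compound wells and 100% = 1 µM Z-Phe-Ala-diazomethylketone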
GC-A act: GC-A (human) enzyme activation. AID 1671463. HEK293 GC-A cells, cGMP TR-FRET, EC30 ANP; 0% at EC30 ANP, 100% saturating ANP. activation, % at 10 µM. P16066. 0.14% of 370,000 active; in the data active means activation above about 40%
ARFGAP1 inh: rat ARFGAP1 inhibition; AID 651572; Arfgap1-stimulated ARF1 GTP hydrolysis, GDP FP detection; Q62848; inhibition, % at 16.5 µM; 0.26% of 360,000 active;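 active means inhibition above a per-plate limit, mean inhibition of low control wells plus 3 SD, cut at about 25% in these data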;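 further: 0% = DMSO wells with enzyme and 100% = wells lacking Arfgap1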
Target sequence (Q62848 1-136 limits assumed): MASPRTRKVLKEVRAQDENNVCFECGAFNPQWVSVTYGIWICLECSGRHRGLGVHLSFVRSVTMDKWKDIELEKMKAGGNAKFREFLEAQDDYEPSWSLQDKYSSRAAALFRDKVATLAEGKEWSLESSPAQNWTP
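Assay system: Rat Arfgap1 GAP domain (His6, aa 1-136), purified enzyme | Buffer or medium: HEPES 25 mM pH 7.5, NaCl 150 mM, MgCl2, DTT | Schedule: GTP hydrolysis reaction 2 h at 25 °C | Signal: FP of antibody-bound GDP Alexa 633 tracer, ex 620/em 688 nm | Measure: Percent inhibition of Arfgap1-stimulated GTP hydrolysis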
NPR2 activator: GC-B (human) receptor activation. P20594. HEK293-GC-B cells, CNP EC30, cGMP TR-FRET; 0% at EC30 CNP, 100% saturating CNP. activation, % at 10 µM. 0.11% of 370,000 active;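 active means activation at 10 µM reaching about 35% in either raw or pattern-adjusted values, limit read from the data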
HCV core dimer: blocks dimerization of HCV core protein; TR-FRET GST/Flag-core106 dimerization, 1536-well; 0.33% of 300,000 active; inhibition, % at 5 µM;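 active means inhibition above the mean of all tested compounds plus 3 SD, set per screening campaign, cut at about 45% in these data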
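Assay system – GST-tagged and Flag-tagged HCV core protein residues 1-106 · Quantity – core106 proteins, GST 13.5 nM and Flag 17 nM · Benchmarks – unlabelled core106 and no-GST-core106 wells · Read-out basis – percent inhibition of core106 dimerization signal · Detection – time-resolved FRET, ex 340 nm, em 617 and 671 nm · Schedule – 4 h at 22.5 °C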
ASAP1 GAP conf: confirmation of human ASAP1 inhibitors; shares compounds with ASAP1 inh; ASAP1-stimulated Arf1 GTPase, GDP fluorescence polarization; inhibition, % at 16.5 µM; 37% of 620 active;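 active means mean inhibition over triplicates exceeds the hit threshold derived for the earlier primary screening run, cut at about 25% in these data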
ARFGAP1 confirm: rat ARFGAP1 inhibition, confirmed. ARFGAP1-stimulated ARF1 GTP hydrolysis, GDP tracer FP. inhibition, % at 16.5 µM. shares compounds with ARFGAP1 inh. 30% of 890 active;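 active means average inhibition over triplicates above the hit cutoff set in the earlier primary screen, cut at about 25% in these data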;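 further: 0% = Arfgap1 plus ARF1-GTP with DMSO and 100% = wells lacking Arfgap1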
Target sequence (Q62848 whole entry, looked up): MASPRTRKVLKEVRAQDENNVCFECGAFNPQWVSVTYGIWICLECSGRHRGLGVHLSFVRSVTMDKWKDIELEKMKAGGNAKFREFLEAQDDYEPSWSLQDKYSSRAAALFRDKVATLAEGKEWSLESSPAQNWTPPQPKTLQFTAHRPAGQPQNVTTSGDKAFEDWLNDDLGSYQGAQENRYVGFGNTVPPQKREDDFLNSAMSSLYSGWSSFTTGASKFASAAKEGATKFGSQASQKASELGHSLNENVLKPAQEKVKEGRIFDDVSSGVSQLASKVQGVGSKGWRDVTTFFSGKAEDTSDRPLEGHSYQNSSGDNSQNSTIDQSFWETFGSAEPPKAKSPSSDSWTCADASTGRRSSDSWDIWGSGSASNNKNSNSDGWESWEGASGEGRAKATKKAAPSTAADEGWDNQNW
Numbers without * were called inactive.

For CC(C)C[C@@H](CNC(=O)OC(C)(C)C)NC(=O)c1nc[nH]c1C(=O)N[C@@H](CC(C)C)C(=O)CNC[C@H](CC(C)C)NC(=O)c1nc[nH]c1C(=O)N[C@@H](Cc1c[nH]c2ccccc12)C(=O)OC(C)(C)C the results were ASAP1 inh 32*, GC-A act 0, ARFGAP1 inh 10, NPR2 activator 5 and ASAP1 GAP conf 19.
`CCOc1cc(/C=C2\SC(=N)N(c3nonc3N)C2=O)ccc1OCC(N)=O` gave ASAP1 inh -8, Fh CTSL1 inh 1, GC-A act -1, ARFGAP1 inh 6, NPR2 activator 5 and HCV core dimer 4.
CC(=O)c1ccc(S(=O)(=O)NCC(=O)N2CCN(C/C=C/c3ccccc3)CC2)cc1 was read as ASAP1 inh 28*, GC-A act 0, ARFGAP1 inh -3, NPR2 activator -4 and ASAP1 GAP conf 1.
Screening C/C(=N\NC(=S)NCc1ccccc1)c1ccc(Cl)s1 returned ASAP1 inh -5, Fh CTSL1 inh 4, GC-A act 10, ARFGAP1 inh 7, NPR2 activator 14 and HCV core dimer 1.
`COc1ccc(N2C(=O)[C@@H]3[C@H](C2=O)[C@H]2c4ccccc4C=CN2[C@@H]3C(C)=O)cc1` gave ASAP1 inh 49*, Fh CTSL1 inh 11, GC-A act -1, ARFGAP1 inh 22, NPR2 activator 3, HCV core dimer -5 and ASAP1 GAP conf 18.
For Cc1cc2cc(CNC(=O)Nc3ccc(Cl)c(Cl)c3)ccc2n1C the results were ASAP1 inh 42*, Fh CTSL1 inh -3, GC-A act 2, ARFGAP1 inh 74*, NPR2 activator -3, HCV core dimer -75, ASAP1 GAP conf 14 and ARFGAP1 confirm 8.
Cc1onc(-c2c(Cl)cccc2Cl)c1C(=O)O/N=C(\C#N)c1c(Cl)cccc1Cl was read as ASAP1 inh -6, Fh CTSL1 inh -5, GC-A act 4, ARFGAP1 inh 0, NPR2 activator 6 and HCV core dimer -4.
Cc1nc2nc[nH]n2c(=O)c1NS(C)(=O)=O was read as ASAP1 inh 26*, Fh CTSL1 inh -2, GC-A act -2, ARFGAP1 inh 1, NPR2 activator -6, HCV core dimer -2 and ASAP1 GAP conf 4.
CC(=O)Nc1cc(-c2ccc(N3CCN(C)CC3)cc2)cn2c(-c3cccc(C(C)=O)c3)cnc12 was read as ASAP1 inh 54*, GC-A act 1, ARFGAP1 inh 38*, NPR2 activator -1, ASAP1 GAP conf 95* and ARFGAP1 confirm 82*.
Screening CCN(CC)CCOC(=O)c1ccc(N/C=C(/C#N)c2nc(-c3ccc(OC)cc3)cs2)cc1 returned ASAP1 inh 48*, Fh CTSL1 inh 6, GC-A act 5, ARFGAP1 inh 28*, NPR2 activator 0, HCV core dimer 5, ASAP1 GAP conf 51* and ARFGAP1 confirm 55*.
CCOC(=O)c1c(C)[nH]c(C(=O)COC(=O)CNC(=O)c2ccccc2Cl)c1C was read as ASAP1 inh 13, Fh CTSL1 inh -5, GC-A act 1, ARFGAP1 inh 3, NPR2 activator 0 and HCV core dimer -6.
`COc1cnc(-c2ccccc2)nc1Oc1cccc(C)c1` gave ASAP1 inh 25*, Fh CTSL1 inh -2, GC-A act 4, ARFGAP1 inh 15, NPR2 activator -4, HCV core dimer 0 and ASAP1 GAP conf 6.
O=C(Nc1ccccc1C(=O)NCCCn1ccnc1)c1ccccc1 was read as Fh CTSL1 inh 3, GC-A act -1, NPR2 activator -4 and HCV core dimer -3.
CCc1ccc2[nH]cc(S(=O)(=O)c3ccc(C)c(C)c3)c(=O)c2c1 was read as ASAP1 inh -3, Fh CTSL1 inh -4, GC-A act -2, ARFGAP1 inh -8, NPR2 activator -6 and HCV core dimer 5.
For O=c1cc(CSc2nnnn2-c2ccccc2)nc2sccn12 the results were ASAP1 inh 1, Fh CTSL1 inh 1, GC-A act -2, ARFGAP1 inh -14, NPR2 activator -6 and HCV core dimer 4.
`COc1ccc(Cl)cc1C(=O)Nc1cccc(-c2ccc3nncn3n2)c1` gave ASAP1 inh 191*, Fh CTSL1 inh 1, GC-A act 3, ARFGAP1 inh active, NPR2 activator 1, HCV core dimer 11, ASAP1 GAP conf 196* and ARFGAP1 confirm active.
O=C(Nc1ccc(N2CCOCC2)c(Cl)c1)c1ccc(F)cc1 was read as ASAP1 inh -5, Fh CTSL1 inh -4, GC-A act 1, ARFGAP1 inh 1, NPR2 activator 7 and HCV core dimer -3.
`COc1ccc(CN(C(=O)COc2ccc(C)c(C)c2)C2CCS(=O)(=O)C2)cc1OC` (stereo not given) gave ASAP1 inh 7, Fh CTSL1 inh 8, GC-A act -4, ARFGAP1 inh -6, NPR2 activator -4 and HCV core dimer 7.
O=C(N/N=C/c1ccc(N2CCCC2)c([N+](=O)[O-])c1)c1cccnc1 was read as ASAP1 inh 3, Fh CTSL1 inh -3, GC-A act -7, ARFGAP1 inh 0, NPR2 activator -7 and HCV core dimer -9.
For O=C(Nc1ccc(Br)cc1)c1cc(-c2ccncc2)nc2ccccc12 the results were ASAP1 inh 29*, GC-A act -5, ARFGAP1 inh 17, NPR2 activator -3 and ASAP1 GAP conf 16.
`COC(=O)Nc1ccc([N+](=O)[O-])cc1OC` gave ASAP1 inh 1, Fh CTSL1 inh 1, GC-A act 0, ARFGAP1 inh -13, NPR2 activator -5 and HCV core dimer -7.
COc1ccc(C(=O)Nc2nnc(SCC(=O)Nc3ccc(NC(C)=O)cc3)s2)c(OC)c1 was read as ASAP1 inh 39*, Fh CTSL1 inh -1, GC-A act 0, ARFGAP1 inh 52*, NPR2 activator -6, HCV core dimer 0, ASAP1 GAP conf 82* and ARFGAP1 confirm 122*.
Cc1ccc(-c2ccc(/C=C3\SC(N4CCOCC4)=NC3=O)o2)cc1 was read as ASAP1 inh 49*, Fh CTSL1 inh 6, GC-A act 19, ARFGAP1 inh 37*, NPR2 activator 4, HCV core dimer -1, ASAP1 GAP conf 116* and ARFGAP1 confirm 87*.
